Experimental data gathered from unrelated publications.
Compare with care: the assays were run in different laboratories.
Target: Serine/threonine-protein kinase OSR1 (OXSR1, Homo sapiens, UniProt O95747)

Cn1c2c(c3ccc(Cl)c(Cl)c31)C(C#N)C(C)(C)NC2=O (stereo not shown) — ΔTm (thermal stability; DSF; 10 µM): -0.1 °C
Cc1sc(C(=O)NC2COC2)cc1-n1cc(NC(=O)Nc2c(F)cccc2Cl)cn1 — remaining activity (enzyme activity; inhibitor; 10 µM): 127%
COc1cc(Nc2c(C#N)cnc3cc(OCCCN4CCN(C)CC4)c(OC)cc23)c(Cl)cc1Cl — remaining signal (cell-free assay; 0.5 µM): 100%
CN1CCC2(CC1)NC(=O)c1c(c3ccc(Cl)c(Cl)c3n1C)C2C#N (racemic) — ΔTm (thermal stability; DSF; 10 µM): -0.3 °C
COc1cc(Nc2cnc(C#N)c(O[C@H](C)CN(C)C)n2)ncc1-c1cnn(C)c1 — remaining activity (enzyme activity; inhibitor; radiometric; 10 µM): 106%
O=C(O)c1cc(-c2ccc(C3CCNCC3)cc2)c2ccc(-c3ccc(C(F)(F)F)cc3)cc2c1 — remaining binding (cell-free assay; competition with immobilised ligand; 1 µM): 100%
CCN1CCN(Cc2ccc(NC(=O)c3ccc(C)c(Oc4ccnc5[nH]ccc45)c3)cc2C(F)(F)F)CC1 — inhibition (target engagement in cells; inhibitor; chemoproteomics; Huh-7; 10 µM): -24.5%
Cc1c(NC(=O)c2cc(C(N)=O)nc3cc(F)ccc23)c(C(F)(F)F)nn1Cc1ccc(C(C)(C)C)cc1 — remaining binding (cell-free assay; competition with immobilised ligand; 1 µM): 100%
FC(F)(F)Oc1cccc(-c2cnc3ccc(-c4ccncc4)nn23)c1 — activity vs control (enzyme activity; inhibitor; radiometric; 5 µM): 104%
Cc1nc(Cc2cccc(C(F)(F)F)c2)sc1-c1ccc(C(N)=O)nc1 — remaining binding (cell-free assay; competition with immobilised ligand; 1 µM): 100%
COc1cccc2c(NCc3ccccc3)nc(-n3c(N)nc4ccccc43)nc12 — inhibition (target engagement in cells; inhibitor; chemoproteomics; 20 mM): -6.6%
N#CC1(c2ccccn2)CCN(Cc2cc(C(=O)N3CCCC3)c(=O)n3ccccc23)CC1 — remaining binding (cell-free assay; competition with immobilised ligand; 1 µM): 100%
N#CCCc1ccc2c(c1)-c1[nH]c3ccc([N+](=O)[O-])cc3c1CC(=O)N2 — remaining signal (cell-free assay; 0.5 µM): 94.6%
Cn1c2c(c3ccc(Cl)c(Cl)c31)C(C#N)C1(CCNCC1)NC2=O (racemic) — ΔTm (thermal stability; DSF; 10 µM): -0.1 °C
Nc1ncnc2occ(-c3ccc(NC(=O)Nc4cc(C(F)(F)F)ccc4F)cc3)c12 — remaining signal (cell-free assay; inhibitor; 20 µM): 9.5%
Cn1c2c(c3ccc(Cl)c(Cl)c31)C(C#N)C1(CCOCC1)NC2=O (stereo not shown) — ΔTm (thermal stability; DSF; 10 µM): -0.5 °C
COc1cc(/C=C/C(=O)CC(=O)/C=C/c2ccc(O)c(OC)c2)ccc1O — activity vs control (enzyme activity; inhibitor; 1 µM): 104%
Cn1nc(C(F)(F)F)cc1-c1cnc(N2CCc3cc(S(=O)(=O)Nc4c(F)cc(Cl)cc4F)cc(N4CCCC4=O)c32)nc1 — remaining binding (cell-free assay; competition with immobilised ligand; 1 µM): 99%
O=C1Nc2ccc(Cl)cc2C1=Cc1cc(Cl)c(O)c(Cl)c1 — remaining signal (cell-free assay; 0.5 µM): 91.6%
COCCOc1nc(-c2ccc(Cl)nc2)nc2c1CN(C(=O)c1ncn3ccccc13)CC2 — remaining binding (cell-free assay; competition with immobilised ligand; 0.1 µM): 100%
Cn1c2c(c3ccc(Cl)c(Cl)c31)C(C#N)C1(CCCC1)NC2=O (stereo not shown) — ΔTm (thermal stability; DSF; 10 µM): -0.1 °C
O=C1NC(c2ccccn2)Sc2ccccc21 (stereo not shown) — remaining binding (cell-free assay; competition with immobilised ligand; 1 µM): 100%
Cn1c2c(Cl)c(Cl)ccc2c2cn[nH]c(=O)c21 — ΔTm (thermal stability; DSF; 10 µM): -0.2 °C
Cn1cc(Cl)c2c(Oc3c(F)cc(Nc4cc(Cl)nc(N)n4)cc3F)ccnc21 — remaining binding (cell-free assay; competition with immobilised ligand; 0.1 µM): 93%
Cc1ccc(NC(=O)c2ccc(CN3CCN(C)CC3)cc2)cc1Nc1nc(-c2cccnc2)cs1 — remaining signal (cell-free assay; 0.5 µM): 95.6%
